According to ChEMBL document CHEMBL1122647 (J Med Chem, 1984):
Where “and” joins values, the source holds several entries; their conditions need not be identical. Equal values may be shown once.

Tests used:
L1210 = assay: Compound was evaluated for its cytotoxicity against the L1210 murine leukemia cell culture; format: functional; conditions: Mus musculus, read-out: ID50 (the source's name)
Mus musculus [1] = assay: In vivo antitumor activity was evaluated against L1210 leukemia implanted mice by measuring percent increase in life span after intraperitoneal administration of compound at 16 mg/kg; format: functional; conditions: 16 mg/kg
Outline: (§1)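 Male B6D2F1J mice, five per group, were implanted ip with 10^5 L1210 cells on day 0. Treatment began on day 1. Drug was given ip in sterile water, twice daily on days 1-4 and 7-10, and as a single double-dose injection on days 5 and 6. Survival was recorded in days (range, and median treated/control), with % ILS derived from it. Body-weight change at 7 days was also recorded.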

Mus musculus [2] = assay: In vivo antitumor activity was evaluated against L1210 leukemia implanted mice by measuring T/C median after intraperitoneal administration of compound at 32 mg/kg; 22/9; format: functional
Outline: (§2)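 Male B6D2F1J mice, five per group, were inoculated ip with 10^5 L1210 cells on day 0. Treatment began on day 1, given ip in sterile water twice daily on days 1-4 and 7-10, with a single double-dose injection on each of days 5 and 6. Read-outs were percent body weight change over 7 days, survival range in days, treated/control median survival, and percent increase in life span.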

Mus musculus [3] = assay: In vivo antitumor activity was evaluated against L1210 leukemia implanted mice by measuring number of survival days after intraperitoneal administration of compound at 32 mg/kg; range 21-24; format: functional; outline: as §2
Mus musculus [4] = assay: In vivo antitumor activity was evaluated against L1210 leukemia implanted mice by measuring T/C median after intraperitoneal administration of compound at 16 mg/kg; 21/9; format: functional; outline: as §2
Mus musculus [5] = assay: In vivo antitumor activity was evaluated against L1210 leukemia implanted mice by measuring 7-day weight change after intraperitoneal administration of compound at 32 mg/kg; format: functional
Outline: (§3)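 Groups of five male B6D2F1J mice were inoculated ip with 10^5 L1210 cells on day 0. Starting day 1, drug in sterile water was given ip bid on days 1-4 and 7-10, with a single double-dose injection on days 5 and 6. Percent body-weight change was recorded at day 7, along with survival range, median T/C and ILS.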

Mus musculus [6] = assay: In vivo antitumor activity was evaluated against L1210 leukemia implanted mice by measuring number of survival days after intraperitoneal administration of compound at 16 mg/kg; range 19-21; format: functional; outline: as §2
Mus musculus [7] = assay: In vivo antitumor activity was evaluated against L1210 leukemia implanted mice by measuring 7-day weight change after intraperitoneal administration of compound at 16 mg/kg; format: functional; outline: as §3
[8] = target: T1, Dihydrofolate reductase (Mus musculus) (UniProt P00375)
T1 sequence (whole entry): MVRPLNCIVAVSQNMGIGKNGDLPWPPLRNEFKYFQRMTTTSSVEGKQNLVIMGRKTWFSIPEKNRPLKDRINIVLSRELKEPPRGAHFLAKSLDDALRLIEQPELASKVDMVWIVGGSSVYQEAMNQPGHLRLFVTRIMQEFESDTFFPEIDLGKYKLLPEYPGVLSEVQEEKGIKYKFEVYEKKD

Mus musculus [9] = assay: In vivo antitumor activity was evaluated against L1210 leukemia implanted mice by measuring percent increase in life span after intraperitoneal administration of compound at 1 mg/kg; format: functional; outline: as §1
Mus musculus [10] = assay: In vivo antitumor activity was evaluated against L1210 leukemia implanted mice by measuring percent increase in life span after intraperitoneal administration of compound at 2 mg/kg; format: functional; outline: as §1
Mus musculus [11] = assay: In vivo antitumor activity was evaluated against L1210 leukemia implanted mice by measuring 7-day weight change after intraperitoneal administration of compound at 2 mg/kg; format: functional; outline: as §3
Mus musculus [12] = assay: In vivo antitumor activity was evaluated against L1210 leukemia implanted mice by measuring percent increase in life span after intraperitoneal administration of compound at 0.5 mg/kg; format: functional; outline: as §1
Mus musculus [13] = assay: In vivo antitumor activity was evaluated against L1210 leukemia implanted mice by measuring T/C median after intraperitoneal administration of compound at 1 mg/kg; T/C median=16/8; format: functional; outline: as §1
Mus musculus [14] = assay: In vivo antitumor activity was evaluated against L1210 leukemia implanted mice by measuring T/C median after intraperitoneal administration of compound at 2 mg/kg; T/C median=19/8; format: functional; outline: as §1
Mus musculus [15] = assay: In vivo antitumor activity was evaluated against L1210 leukemia implanted mice by measuring number of survival days after intraperitoneal administration of compound at 2 mg/kg; at a range of 16-20; format: functional; outline: as §1
Mus musculus [16] = assay: In vivo antitumor activity was evaluated against L1210 leukemia implanted mice by measuring T/C median after intraperitoneal administration of compound at 0.5 mg/kg; T/C median=15/8; format: functional; outline: as §1
Mus musculus [17] = assay: In vivo antitumor activity was evaluated against L1210 leukemia implanted mice by measuring 7-day weight change after intraperitoneal administration of compound at 0.5 mg/kg; format: functional; outline: as §3
Mus musculus [18] = assay: In vivo antitumor activity was evaluated against L1210 leukemia implanted mice by measuring number of survival days after intraperitoneal administration of compound at 0.5 mg/kg; at a range of 13-16; format: functional; outline: as §1
Mus musculus [19] = assay: In vivo antitumor activity was evaluated against L1210 leukemia implanted mice by measuring 7-day weight change after intraperitoneal administration of compound at 1 mg/kg; format: functional; outline: as §3
Mus musculus [20] = assay: In vivo antitumor activity was evaluated against L1210 leukemia implanted mice by measuring number of survival days after intraperitoneal administration of compound at 1 mg/kg; at a range of 13-17; format: functional; outline: as §1
Mus musculus [21] = assay: In vivo antitumor activity was evaluated against L1210 leukemia implanted mice by measuring percent increase in life span after intraperitoneal administration of compound at 0.06 mg/kg; format: functional; outline: as §1
Mus musculus [22] = assay: In vivo antitumor activity was evaluated against L1210 leukemia implanted mice by measuring percent increase in life span after intraperitoneal administration of compound at 0.12 mg/kg; format: functional; outline: as §2
Mus musculus [23] = assay: In vivo antitumor activity was evaluated against L1210 leukemia implanted mice by measuring percent increase in life span after intraperitoneal administration of compound at 0.24 mg/kg; format: functional; outline: as §1
Mus musculus [24] = assay: In vivo antitumor activity was evaluated against L1210 leukemia implanted mice by measuring T/C median after intraperitoneal administration of compound at 0.12 mg/kg; T/C median=14/8; format: functional; outline: as §2
Mus musculus [25] = assay: In vivo antitumor activity was evaluated against L1210 leukemia implanted mice by measuring T/C median after intraperitoneal administration of compound at 0.24 mg/kg; T/C median=19/8; format: functional; outline: as §1
Mus musculus [26] = assay: In vivo antitumor activity was evaluated against L1210 leukemia implanted mice by measuring 7-day weight change after intraperitoneal administration of compound at 0.06 mg/kg; format: functional; outline: as §3
Mus musculus [27] = assay: In vivo antitumor activity was evaluated against L1210 leukemia implanted mice by measuring 7-day weight change after intraperitoneal administration of compound at 0.12 mg/kg; format: functional; outline: as §2
Mus musculus [28] = assay: In vivo antitumor activity was evaluated against L1210 leukemia implanted mice by measuring 7-day weight change after intraperitoneal administration of compound at 0.24 mg/kg; format: functional; outline: as §3
Mus musculus [29] = assay: In vivo antitumor activity was evaluated against L1210 leukemia implanted mice by measuring number of survival days after intraperitoneal administration of compound at 0.06 mg/kg at a range of 11-13; format: functional; outline: as §1
Mus musculus [30] = assay: In vivo antitumor activity was evaluated against L1210 leukemia implanted mice by measuring number of survival days after intraperitoneal administration of compound at 0.12 mg/kg at a range of 12-15; format: functional; outline: as §2
Mus musculus [31] = assay: In vivo antitumor activity was evaluated against L1210 leukemia implanted mice by measuring number of survival days after intraperitoneal administration of compound at 0.24 mg/kg at a range of 12-20; format: functional; outline: as §1

CN(Cc1cnc2nc(N)nc(N)c2n1)c1ccc(C(=O)NC(CCS(=O)(=O)O)C(=O)O)cc1 (stereo unspecified)
IC50 (L1210): 180 nM | Activity (Mus musculus [1]): 155% and 144% | Survival days (Mus musculus [2]): 22 | Survival days (Mus musculus [3]): 21 | Survival days (Mus musculus [4]): 21 | Weight change (Mus musculus [5]): -12% | Survival days (Mus musculus [6]): 19 | Weight change (Mus musculus [7]): -9% | ID50 [8]: 41 nM

Nc1nc(N)c2nc(CNc3ccc(C(=O)NC(CCS(=O)(=O)O)C(=O)O)cc3)cnc2n1 (stereo unspecified)
IC50 (L1210): 31 nM | Activity (Mus musculus [9]): 100% | Activity (Mus musculus [10]): 138% | Activity (Mus musculus [11]): -8% | Activity (Mus musculus [12]): 88% | Survival days (Mus musculus [13]): 16 | Survival days (Mus musculus [14]): 19 | Survival days (Mus musculus [15]): 16 | Survival days (Mus musculus [16]): 15 | Weight change (Mus musculus [17]): -1% | Survival days (Mus musculus [18]): 13 | Activity (Mus musculus [19]): -8% | Survival days (Mus musculus [20]): 13 | ID50 [8]: 63 nM

Nc1nc(N)c2nc(CNc3ccc(C(=O)N[C@@H](CCC(=O)O)C(=O)O)cc3)cnc2n1 [AMINOPTERIN]
IC50 (L1210): 3.1 nM | Activity (Mus musculus [21]): 50% | Activity (Mus musculus [22]): 75% | Activity (Mus musculus [23]): 138% | Survival days (Mus musculus [24]): 14 | Survival days (Mus musculus [25]): 19 | Weight change (Mus musculus [26]): 1% | Weight change (Mus musculus [27]): 3% | Weight change (Mus musculus [28]): -12% | Survival days (Mus musculus [29]): 11 | Survival days (Mus musculus [30]): 12 | Survival days (Mus musculus [31]): 12 | ID50 [8]: 40 nM
